Assay results taken from ChEMBL document CHEMBL3393007, “IND-2, a pyrimido[1″,2″:1,5]pyrazolo[3,4-b]quinoline derivative, circumvents multi-drug resistance and causes apoptosis in colon cancer cells” (Bioorg Med Chem, 2015).
The source made the active and inactive calls.

What was measured:
[1] = Cytotoxicity against human HCT116 cells after 72 hrs by MTT assay; type: functional, cell-based; conditions: HCT-116, 72 h
How it was run: (§1)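 HCT-116, HCT-15, HT-29, DU-145, PC-3 or HEK293/pcDNA3.1 cells in DMEM with 10% FBS were trypsinised and seeded at 5×10^3 cells/well. They received compound at 0.1–100 μM for 72 hr, then MTT (4 mg/mL) for 4 hr. Formazan was dissolved in DMSO and A570 read. IC50 by Bliss method from survival curves; ≥3 experiments, each in triplicate.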

[2] = Cytotoxicity against human S1 cells after 72 hrs by MTT assay; type: functional, cell-based; conditions: S1, 72 h
How it was run: (§2)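 Seeding was 6×10^3 cells/well (MDCK, NIH/3T3, MCF-7, MDA-MB-231, LS-180, LS-174, LoVo, S1) after trypsinisation, in DMEM with 10% FBS. Compound at 0.1–100 μM for 72 hr, then MTT (4 mg/mL) for 4 hr. Formazan dissolved in DMSO, absorbance at 570 nm. IC50 by Bliss method; means ± SD, ≥3 experiments in triplicate.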

[3] = Cytotoxicity against human PC3 cells after 72 hrs by MTT assay; type: functional, cell-based; conditions: PC-3, 72 h; how it was run: as §1
DU-145 = experiment: Cytotoxicity against human DU145 cells after 72 hrs by MTT assay; type: functional, cell-based; conditions: DU-145, 72 h; how it was run: as §1
2008 = experiment: Cytotoxicity against human 2008 cells after 72 hrs by MTT assay; type: functional, cell-based; conditions: Homo sapiens, 2008, 72 h
How it was run: (§3)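 MTT assay over 0.1–100 μM with a 72 hr exposure, then 4 hr with MTT (4 mg/mL). Formazan dissolved in DMSO, A570 read. IC50 from survival curves (Bliss method); three independent experiments in triplicate; 100 μM taken as cut-off.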

A2780 = experiment: Cytotoxicity against human A2780 cells after 72 hrs by MTT assay; type: functional, cell-based; conditions: A2780, 72 h; how it was run: as §3
HepG2 [4] = experiment: Cytotoxicity against human HepG2 cells after 72 hrs by MTT assay; type: functional, cell-based; conditions: HepG2, 72 h; how it was run: as §3
MDA-MB-231 = experiment: Cytotoxicity against human MDA-MB-231 cells after 72 hrs by MTT assay; type: functional, cell-based; conditions: MDA-MB-231, 72 h; how it was run: as §2
MDCK = experiment: Cytotoxicity against MDCK cells after 72 hrs by MTT assay; type: cell-based; conditions: Canis lupus familiaris; how it was run: as §2
[5] = Cytotoxicity against mouse NIH/3T3 cells after 72 hrs by MTT assay; type: cell-based; conditions: NIH3T3, 72 h; how it was run: as §2
HEK293 = experiment: Cytotoxicity against HEK293 cells expressing pcDNA3.1 after 72 hrs by MTT assay; type: cell-based; conditions: Homo sapiens, HEK293, 72 h; how it was run: as §1
HepG2 [6] = experiment: Cytotoxicity against human HepG2 cells assessed as reduction in cell viability at 10 uM after 24 hrs by Celltiter-Glo luminescent cell viability assay; type: cell-based; conditions: hepg2, 24 h
How it was run: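 Viability of HepG2 cells was measured in parallel with the PXR reporter assay. Cells were transfected, plated at 10,000/well in phenol red-free DMEM with 5% charcoal/dextran-treated FBS, and treated 24 hr with 1 or 10 μM or DMSO. ATP was quantified by CellTiter-Glo luminescence. Means ± SD of triplicates, t-test versus DMSO.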

Homo sapiens = organism: Homo sapiens; experiment: Cytotoxicity against drug-resistant human S1-M1-80 cells expressing ABCG2 G482 mutant after 72 hrs by MTT assay; type: functional, cell-based
How it was run: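 S1-M1-80 colon cells (G482 mutant ABCG2), maintained in medium with 80 μM mitoxantrone, tested by MTT alongside parental S1. 72 hr exposure, MTT 4 hr, DMSO solubilisation, A570. IC50 by Bliss method; SN-38 and topotecan run as comparators; means ± SD of triplicate determinations.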

MCF7 = experiment: Cytotoxicity against human MCF7 cells after 72 hrs by MTT assay; type: functional, cell-based; conditions: MCF7, 72 h; how it was run: as §2

| Compound | IC50 [1] | IC50 [2] | IC50 [3] | IC50 (DU-145) | IC50 2008 | IC50 (A2780) | IC50 (HepG2 [4]) | IC50 (MDA-MB-231) | IC50 (MDCK) | IC50 [5] | IC50 (HEK293) | Activity (HepG2 [6]) | Activity (Homo sapiens) | IC50 (MCF7) |
| --- | --- | --- | --- | --- | --- | --- | --- | --- | --- | --- | --- | --- | --- | --- |
| Cc1cc(NCCN(C)C)n2nc3nc4ccccc4cc3c2n1 | 65.8 µM | 69.8 µM | 79.8 µM | 59.9 µM | > 100 µM | > 100 µM | > 100 µM | 48.7 µM | > 100 µM | > 100 µM | 93.4 µM | – | – | – |
| Cc1cc(=O)n2nc3nc4ccccc4cc3c2[nH]1 | – | 63.6 µM | 46.5 µM | – | 88.6 µM | 74.3 µM | 89.5 µM | – | > 100 µM | 98.4 µM | 69.6 µM | – | – | – |
| CO[C@H]1/C=C/O[C@@]2(C)Oc3c(C)c(O)c4c(O)c(c(/C=N/N5CCN(C)CC5)c(O)c4c3C2=O)NC(=O)/C(C)=C\C=C\[C@H](C)[C@H](O)[C@@H](C)[C@@H](O)[C@@H](C)[C@H](OC(C)=O)[C@@H]1C [RIFAMPIN] | – | – | – | – | – | – | – | – | – | – | – | Toxic | – | – |
| CCc1c2c(nc3ccc(O)cc13)-c1cc3c(c(=O)n1C2)COC(=O)[C@]3(O)CC | – | – | – | – | – | – | – | – | – | – | – | – | inactive | – |
| CCN(CC)CCNc1cc(C)nc2c3cc4ccccc4nc3nn12 | – | 44.6 µM | 62.5 µM | – | 78.1 µM | 87.5 µM | 67.4 µM | 58.8 µM | 41.6 µM | 48.2 µM | – | – | – | 53.5 µM |
